In one test the test system is A549. The test is described as follows: Cytotoxicity against human A549 cells. The class given is cell-based.
Test [1] is described as follows: Cytotoxicity against human Bel7402 cells. As to conditions: Bel-7402. Type of test: cell-based.
Test [2] in a line: Cytotoxicity against human […] cells. The class given is cell-based.
Another test deals with Liver microsomes. The test is described as follows: Antioxidant activity assessed as inhibition of rat liver microsomal lipid peroxidation. Type of test: functional, Microsome. In general terms: Microsomes from liver hold many membrane-bound enzymes, among them those of drug oxidation.
The next test relates to HCT-8. In words: Cytotoxicity against human HCT8 cells. Type of test: cell-based.
In test [3] the target is T1, Tyrosine-protein phosphatase non-receptor type 1 (Homo sapiens, UniProt P18031).
T1 sequence (P18031 whole entry): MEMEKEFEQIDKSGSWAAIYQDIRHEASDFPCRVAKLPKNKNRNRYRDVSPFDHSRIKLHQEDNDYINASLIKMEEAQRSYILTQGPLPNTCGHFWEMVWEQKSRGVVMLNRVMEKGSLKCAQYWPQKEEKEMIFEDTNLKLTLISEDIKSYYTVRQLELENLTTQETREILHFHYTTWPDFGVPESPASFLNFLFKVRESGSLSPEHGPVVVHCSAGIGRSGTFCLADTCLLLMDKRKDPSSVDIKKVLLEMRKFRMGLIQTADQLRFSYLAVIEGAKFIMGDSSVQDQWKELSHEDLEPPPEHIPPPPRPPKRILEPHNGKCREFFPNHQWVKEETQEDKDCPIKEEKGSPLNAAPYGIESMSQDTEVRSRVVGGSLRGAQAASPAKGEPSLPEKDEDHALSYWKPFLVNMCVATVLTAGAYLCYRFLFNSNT
In words: Inhibition of human PTP1B. In a few lines:
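Recombinant GST-tagged human PTP1B, purified from bacterial pellets on a GST bead column. Substrate 3 mM p-NPP in HEPES buffer, pH 7.0. Compounds dissolved in DMSO, 10% DMSO final in all reactions. First screened at 10 µM for 10 min at 30 °C. Reaction started by adding enzyme and stopped with 1 M NaOH. End-point p-nitrophenol absorbance at 405 nm.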

Molecules are shown by their SMILES. pIC50: −log10 of the molar value. Some results are limits rather than exact numbers.

One may read the IC50 as the concentration that inhibits the measured activity by half. In general, pIC50 refers to the negative decadic logarithm of the IC50, by convention in mol/L.

Take `CC1=CC(=O)[C@H](c2c(O)cc(/C=C/c3ccc(O)c(O)c3)oc2=O)[C@@H](c2ccc(O)c(O)c2)O1` [DAVALLIALACTONE]: the half-maximal inhibitory concentration (IC50) (in the test with A549; in test [1]; in test [2]; with HCT-8) was > 10 µg/mL in each case. For the same compound, in the test with Liver microsomes, the negative logarithm of the IC50 (pIC50) was 5.09.

Turning to `O=c1oc2cc(-c3c(-c4ccc(O)c(O)c4)oc4cc(/C=C/c5ccc(O)c(O)c5)oc(=O)c34)oc(=O)c2c2cc(O)c(O)cc12` [PHELLIGRIDIN H], the IC50 (in the test with A549; in test [1]; in test [2]; with HCT-8) was > 10 µg/mL each time. In the test with Liver microsomes, the pIC50 was 5.32.

Regarding `O=c1oc(/C=C/c2ccc(O)c(O)c2)cc(O)c1-c1cc(O)c(O)cc1/C=C/c1cc2oc(=O)c3cc(O)c(O)cc3c2c(=O)o1` [PHELLIGRIDIN I], the negative logarithm of the IC50 (pIC50) in test [3] was 5.52; with Liver microsomes it was 5.43. The IC50 (in the test on A549; in test [1]; in test [2]; with HCT-8) was > 10 µg/mL throughout.

In the case of `O=C(O)c1cc2oc(=O)c3cc(O)c(O)cc3c2c(=O)o1` [PHELLIGRIDIN J], the negative logarithm of the IC50 (pIC50) in test [3] is < 5.00; in the test on A549, 5.38; in test [1], 5.04; in test [2] it was 5.14; with Liver microsomes it was 5.19; with HCT-8 it was 5.08.

Turning to `CC[C@@]1(O)C(=O)OCc2c1cc1n(c2=O)Cc2cc3c(CN(C)C)c(O)ccc3nc2-1` [TOPOTECAN], the negative logarithm of the IC50 (pIC50) in the test with A549 is 5.51; in test [1], 5.85; in test [2], 5.92; in the test on HCT-8 it was 5.80.

The values above are taken from ChEMBL document CHEMBL1141409, “Structures, biogenesis, and biological activities of pyrano[4,3-c]isochromen-4-one derivatives from the Fungus Phellinus igniarius” (J Nat Prod, 2007).
